From ChEMBL document CHEMBL5046320, “A Stepwise Targeting Curcumin Derivative, Ser@TPP@CUR, for Acute Kidney Injury” (ACS Med Chem Lett, 2022)
Active and inactive are the calls of the source. The rule behind the calls is not given here.

Experiments:
[1] = Drug uptake in LPS stimulated human HK-2 cells pretreated with LPS for 12 hrs followed by compound addition incubated for 2 to 6 hrs by inversed fluorescence microscope analysis; format: ADME, cell-based; details: time 2-6 hrs
Outline: (§1)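 HK-2 cells with or without LPS treatment incubated with compound for 2.0 and 6.0 h; uptake imaged by fluorescence microscopy; flow cytometry at 2.0 h.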

HK-2 [2] = assay: Induction of apoptosis in LPS-induced HK-2 cells assessed as increase in mitochondrial cytochrome C protein expression pretreated with LPS followed by compound addition incubated for 24 hrs by immunoblotting analysis; format: functional, cell-based; details: Homo sapiens
Outline: (§2)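 LPS-treated HK-2 cells; cytochrome c in mitochondrial and cytosolic fractions, cleaved caspase-9 and cleaved caspase-3 detected by immunoblot, normalised to β-actin; mean ± SD, n = 3.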

[3] = Drug distribution in kidney of Balb/c mouse model assessed as increase in CUR level at 4 mg/kg, iv after 2 hrs of administration by IVIS Lumina III analysis; format: ADME, organism-based; details: in vivo
Outline: (§3)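 Normal or AKI mice given intravenous dose (CUR, 4 mg/kg); heart, lung, liver, spleen and kidney imaged ex vivo 2 h later on IVIS Lumina III; tissue distribution as mean ± SD, n = 6.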

Kidney [4] = assay: Antioxidant activity against LPS-induced acute kidney injured Balb/c mouse model assessed as reduction of increased MDA level at 4 mg/kg,iv; format: functional, organism-based
Outline: (§4)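 SOD, GSH and MDA levels determined in renal tissue of LPS-induced AKI mice after treatment at CUR 4 mg/kg; n = 6.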

Mus musculus [5] = assay: Antioxidant activity against LPS-induced acute kidney injured Balb/c mouse mitochondrial fraction of kidney assessed as reduction of H2O2 generation at 4 mg/kg,iv by Amplex Red dye Hydrogen Peroxide assay; format: functional, organism-based; details: Mitochondria
Outline: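 Mitochondria isolated intact from renal tissue of LPS-induced AKI mice; H₂O₂ production measured with Amplex Red H₂O₂/peroxidase detection kit after treatment at CUR 4 mg/kg; n = 6.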

[6] = Drug uptake in LPS stimulated human HK-2 cells pretreated with LPS for 12 hrs followed by compound addition incubated for 2 to 6 hrs by flow cytometry method; format: ADME, cell-based; details: time 2-6 hrs; outline: as §1
Kidney [7] = assay: Nephroprotective activity against acute kidney injured Balb/c mouse kidney assessed as decrease in disappeared and expanded tubular border brush at 4 mg/kg,iv by H and E staining based assay; format: functional, organism-based
Outline: (§5)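 Renal tissue of AKI mice stained with H&E and examined by optical microscopy for tubular epithelial swelling, vacuolar degeneration and brush border loss; treatment at CUR 4 mg/kg.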

[8] = Drug uptake in LPS induced inflammation in human HK-2 cells assessed as decrease internalization in presence of Ser pretreated with LPS for 6 hr followed by compound addition incubated for 2 hr by flow cytometry; details: hk-2, 2 h
HK-2 [9] = assay: Nephroprotective activity against LPS induced human HK-2 cells assessed as increase in cell viability at 3 ug/ml incubated for 24 hrs by MTT assay relative to control; format: functional; details: dose 3 µg/ml
Outline: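 HK-2 cells exposed to 15 μg/mL LPS for 24 h; viability assessed by MTT assay; n = 6.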

HK-2 [10] = assay: Induction of apoptosis in LPS-induced human HK-2 cells assessed as inhibition of cytochrome c protein expression pretreated with LPS followed by compound addition incubated for 24 hrs by immunoblotting analysis; format: functional, cell-based; outline: as §2
Kidney [11] = assay: Nephroprotective activity against acute kidney injured Balb/c mouse kidney assessed as decrease in vacuolar degeneration at 4 mg/kg,iv by H and E staining based assay; format: functional, organism-based; outline: as §5
[12] = Drug distribution in kidney of acute kidney injured Balb/c mouse model assessed as KIM1 receptor mediated endocytosis at 4 mg/kg, iv by fluorescence imaging based assay; format: ADME, organism-based; details: in vivo
Outline: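 Renal tissue of AKI mice examined by fluorescence imaging for colocalization of compound (green) with immunostained KIM-1 receptor (red); free CUR as control.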

Kidney [13] = assay: Nephroprotective activity against acute kidney injured Balb/c mouse kidney assessed as decrease in swollen tubular epithelial cells at 4 mg/kg,iv by H and E staining based assay; format: functional, organism-based; outline: as §5
Mus musculus [14] = assay: Nephroprotective activity against LPS-induced acute kidney injured Balb/c mouse model assessed as reduction in blood urea nitrogen level at 4 mg/kg,iv by automatic biochemical analysis; format: functional, organism-based
Outline: (§6)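 Scr and BUN measured on automatic biochemical analyzer 24 h after administration (CUR, 4 mg/kg) to LPS-induced AKI mice; n = 6.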

Mus musculus [15] = assay: Nephroprotective activity against LPS-induced acute kidney injured Balb/c mouse model assessed as reduction in serum creatinine level at 4 mg/kg,iv by automatic biochemical analysis; format: functional, organism-based; outline: as §6
[16] = Drug uptake in human HK-2 cells incubated for 2 to 6 hrs by inversed fluorescence microscope analysis; format: ADME, cell-based; details: time 2-6 hrs; outline: as §1
Kidney [17] = assay: Antioxidant activity against acute kidney injured Balb/c mouse kidney assessed as reduction of nitrotyrosine expression at 4 mg/kg,iv by immunohistochemistry analysis; format: functional, organism-based
Outline: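 Renal sections from AKI mice stained by immunohistochemistry for nitrotyrosine after treatment at CUR 4 mg/kg; scale bar 50 μm.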

Kidney [18] = assay: Anti-inflammatory activity against LPS-induced acute kidney injured Balb/c mouse model assessed as reduction in kidney IL-6 level at 4 mg/kg,iv by ELISA; format: functional, organism-based
Outline: (§7)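 TNF-α and IL-6 measured by ELISA in renal tissue of LPS-induced AKI mice after CUR-based treatment (CUR, 4 mg/kg); n = 6.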

HK-2 [19] = assay: Antioxidant activity in human HK-2 cells assessed as reduction in LPS induced mitochondrial reactive oxygen species generation at 7.16 ug/ml pretreated with LPS for 24 hr followed by compound addition incubated for 2 hr by MitoSOX staining based inverted fluorescent microscopic analysis; format: functional, cell-based; details: dose 7.16 µg/ml
Outline: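 LPS-treated HK-2 cells exposed to test agent (7.16 μg/mL); mitochondrial superoxide visualised with MitoSOX Red indicator by fluorescence imaging.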

HK-2 [20] = assay: Induction of apoptosis in LPS-induced HK-2 cells assessed as inhibition of cleaved caspase-3 protein expression pretreated with LPS followed by compound addition incubated for 24 hrs by immunoblotting analysis; format: functional, cell-based; details: Homo sapiens; outline: as §2
[21] = Drug distribution in kidney of acute kidney injured Balb/c mouse model assessed as increase in CUR level at 4 mg/kg, iv after 2 hrs of administration by IVIS Lumina III analysis; format: ADME, organism-based; details: in vivo; outline: as §3
[22] = Drug uptake in human HK-2 cells assessed as increase in fluorescence intensity pretreated with LPS for 12 hrs followed by compound addition incubated for 6 hrs by mitotracker red based inverted microscopic analysis; format: ADME, cell-based; details: hk-2, 6 h
Outline: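 HK-2 cells co-stained with MitoTracker Red; mitochondrial colocalization of compound imaged by fluorescence microscopy; free CUR as control.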

HK-2 [23] = assay: Induction of apoptosis in LPS-induced HK-2 cells assessed as inhibition of cleaved caspase-9 protein expression pretreated with LPS followed by compound addition incubated for 24 hrs by immunoblotting analysis; format: functional, cell-based; details: Homo sapiens; outline: as §2
Kidney [24] = assay: Antioxidant activity against LPS-induced acute kidney injured Balb/c mouse model assessed as increase in kidney GSH level at 4 mg/kg,iv; format: functional, organism-based; outline: as §4
Kidney [25] = assay: Antioxidant activity against LPS-induced acute kidney injured Balb/c mouse model assessed as increase in kidney superoxide dismutase level at 4 mg/kg,iv; format: functional, organism-based; outline: as §4
HK-2 [26] = assay: Antioxidant activity in human HK-2 cells assessed as reduction in LPS induced intracellular nitrotyrosine expression level pretreated with LPS for 24 hr followed by compound addition incubated for 2 hr by fluorescence imaging based assay; format: functional, cell-based
Kidney [27] = assay: Anti-inflammatory activity against LPS-induced acute kidney injured Balb/c mouse model assessed as reduction in kidney TNF alpha level at 4 mg/kg,iv by ELISA; format: functional, organism-based; outline: as §7

- Drug uptake [1]: Active
- Drug uptake [3]: Not Active
- Drug uptake [6]: Active
- Drug uptake [8]: Active
- Drug uptake [16]: Not Active
- Drug uptake [22]: Active
Structure (SMILES): COc1cc(/C=C/C(=O)CC(=O)/C=C/c2ccc(OC(=O)C(N)CO)c(OC)c2)ccc1OC(=O)CCCC[P+](c1ccccc1)(c1ccccc1)c1ccccc1.[Br-] (configuration not stated)
- Activity (HK-2 [2]): Active
- Activity (Kidney [4]): Active
- Activity (Mus musculus [5]): Active
- Activity (Kidney [7]): Active
- Activity (HK-2 [9]): 40%
- Activity (HK-2 [10]): Active
- Activity (Kidney [11]): Active
- Drug uptake [12]: Active
- Activity (Kidney [13]): Active
- Activity (Mus musculus [14]): Active
- Activity (Mus musculus [15]): Active
- Activity (Kidney [17]): Active
- Activity (Kidney [18]): Active
- Activity (HK-2 [19]): Active
- Activity (HK-2 [20]): Active
- Drug uptake [21]: Active
- Activity (HK-2 [23]): Active
- Activity (Kidney [24]): Active
- Activity (Kidney [25]): Active
- Activity (HK-2 [26]): Active
- Activity (Kidney [27]): Active
